Measured values: ChEMBL document CHEMBL1147104, “Neonatal coinfection model of coagulase-negative Staphylococcus (Staphylococcus epidermidis) and Candida albicans: fluconazole prophylaxis enhances survival and growth” (Antimicrob Agents Chemother, 2007)
Activity calls are given as the source filed them. The rule behind the calls is not given here.

How the values were obtained:
[1] = Serum trough levels in Wistar rat pup at 10 mg/kg of body weight/day, ip after 24 hrs by ELISA; assay type: ADME, organism-based; set-up: dose 10 mg/kg, route intraperitoneal; conditions: read-out: Cmin
Outline: (§1)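 Pups received 10 mg/kg/day i.p. for 4 days. Troughs were taken just before the next dose (24, 48, 72 h) and 24 h after the fourth dose (96 h). Blood was collected by cardiac puncture from 12-15 pups per time point, and serum from 3 pups was pooled per sample, giving 4-5 samples. Serum was stored at −70°C and assayed in one batch. The assay was linear from 0.2 to 200 µg/ml.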

[2] = Serum trough levels in Wistar rat pup at 10 mg/kg of body weight/day, ip after 48 hrs by ELISA; assay type: ADME, organism-based; set-up: dose 10 mg/kg, route intraperitoneal; conditions: read-out: Cmin; outline: as §1
[3] = tested on: Rattus norvegicus; assay: Increase in growth of neonatal Wistar rat infected with Candida albicans ATCC 32354 assessed as weight gain at 10 mg/kg of body weight/day, ip for 4 days beginning 24 hrs before infection relative to control; assay type: functional, organism-based; set-up: dose 10 mg/kg
Outline: (§2)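 In intralipid-immunosuppressed neonatal Wistar pups, littermates were randomized, dosed i.p. daily for 4 days from 24 h pre-infection, and infected s.c. on days 2 and 3 with 2 × 10⁸ CFU C. albicans, with or without 2 × 10⁶ CFU S. epidermidis. Nonedematous weight was recorded daily for 9 days. Slopes of each pup's weight curve were calculated, and group means were compared by one-way ANOVA.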

[4] = tested on: Rattus norvegicus; assay: Increase in growth of neonatal Wistar rat infected with Candida albicans ATCC 32354 and Staphylococcus epidermidis Hay assessed as weight gain at 10 mg/kg of body weight/day, ip for 4 days beginning 24 hrs before infection relative to control; assay type: functional, organism-based; set-up: dose 10 mg/kg; outline: as §2
[5] = tested on: Rattus norvegicus; assay: Survival of neonatal Wistar rat infected with Candida albicans ATCC 32354 at 10 mg/kg of body weight/day, ip for 4 days beginning 24 hrs before infection; assay type: functional; conditions: route intraperitoneal
Outline: (§3)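 Wistar pups aged 1-2 days, kept with dams, were immunosuppressed with 0.2 ml 20% intralipid i.p. (two doses on day 1, one each on days 2 and 3). Drug or placebo was given i.p. daily for 4 days from 24 h before infection. Littermates were randomized and infected s.c. on days 2 and 3 with 2 × 10⁸ CFU C. albicans, alone or with 2 × 10⁶ CFU S. epidermidis. Survival was followed daily for 9 days; groups were compared by Fisher exact test.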

[6] = tested on: Staphylococcus epidermidis; assay: Inhibition of Staphylococcus epidermidis Hay ATCC 55133 at 1 ug/ml by broth microdilution method; assay type: functional, organism-based
[7] = tested on: Rattus norvegicus; assay: Decrease in mortality of neonatal Wistar rat infected with Candida albicans ATCC 32354 at 10 mg/kg of body weight/day, ip for 4 days beginning 24 hrs before infection; assay type: functional; set-up: scale not given: the % may be the effect or the level left; conditions: route intraperitoneal; outline: as §3
[8] = Serum trough levels in Wistar rat pup at 10 mg/kg of body weight/day, ip after 72 hrs by ELISA; assay type: ADME, organism-based; set-up: dose 10 mg/kg, route intraperitoneal; conditions: read-out: Cmin; outline: as §1
[9] = Serum trough levels in Wistar rat pup at 10 mg/kg of body weight/day, ip after 96 hrs by ELISA; assay type: ADME, organism-based; set-up: dose 10 mg/kg, route intraperitoneal; conditions: read-out: Cmin; outline: as §1
[10] = tested on: Rattus norvegicus; assay: Decrease in mortality of neonatal Wistar rat infected with Candida albicans ATCC 32354 and Staphylococcus epidermidis Hay at 10 mg/kg of body weight/day, ip for 4 days beginning 24 hrs before infection; assay type: functional; set-up: scale not given: the % may be the effect or the level left; conditions: route intraperitoneal; outline: as §3
[11] = tested on: Rattus norvegicus; assay: Survival of neonatal Wistar rat infected with Staphylococcus epidermidis Hay and Candida albicans ATCC 32354 at 10 mg/kg of body weight/day, ip for 4 days beginning 24 hrs before infection; assay type: functional; conditions: route intraperitoneal; outline: as §3
[12] = tested on: Candida albicans; assay: Inhibition of Candida albicans ATCC 32354 at 1 ug/ml by broth microdilution method; assay type: functional, organism-based
Outline: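 CLSI M27-A2 broth microdilution. Inoculum was 1-5 × 10³ CFU/ml in RPMI 1640 buffered with MOPS to pH 7. Twofold drug dilutions from 125 to 0.25 µg/ml were tested at 35°C for 48 h, with visual reads at 24 and 48 h. The MIC was the lowest concentration giving a ≥50% decrease in turbidity. Trailing growth at 48 h was counted as susceptible.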

OC(Cn1cncn1)(Cn1cncn1)c1ccc(F)cc1F [FLUCONAZOLE]
concentration at 24 h [1]: 1550 ng/mL | concentration at 48 h [2]: 2500 ng/mL | Activity [3]: Active | Activity [4]: Active | survival at 10 mg/kg [5]: 85.7% | Activity [6]: inactive | Activity [7]: 30% | concentration at 72 h [8]: 1510 ng/mL | concentration at 96 h [9]: 1030 ng/mL | Activity [10]: 36% | survival at 10 mg/kg [11]: 75.6% | Activity [12]: Active
